From ChEMBL document CHEMBL3860038, “Discovery of (R,E)-N-(7-Chloro-1-(1-[4-(dimethylamino)but-2-enoyl]azepan-3-yl)-1H-benzo[d]imidazol-2-yl)-2-methylisonicotinamide (EGF816), a Novel, Potent, and WT Sparing Covalent Inhibitor of Oncogenic (L858R, ex19del) and Resistant (T790M) EGFR Mutants for the Treatment of EGFR Mutant …” (J Med Chem, 2016) come the findings set out here.

Data set [1] addresses T1, Epidermal growth factor receptor (Homo sapiens, UniProt P00533, L858R/T790M). As to the kind of experiment: Inhibition of N-terminal 6x-HIS-tagged human recombinant EGFR (696 to 1022 residues) L858R/T790M mutant expressed in Sf9 cells pre-incubated for 90 mins followed by 1 mM ATP addition by HTRF assay. In outline:
(§1)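 HTRF kinase assay on the EGFR L858R-T790M kinase domain at 1 mM ATP. Compound with either no preincubation or a 90 min enzyme/compound preincubation.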

The target in data set [2] is T1, Epidermal growth factor receptor. In words: Inhibition of N-terminal 6x-HIS-tagged human recombinant EGFR (696 to 1022 residues) L858R/T790M mutant expressed in Sf9 cells pre-incubated for 0 mins followed by 1 mM ATP addition by HTRF assay. The method in brief:
as §1

The target of data set [3] is T2, Epidermal growth factor receptor (Homo sapiens, UniProt P00533, L858R). As to the kind of experiment: Inhibition of EGFR L858R mutant phosphorylation in human patient derived H3255 cells incubated for 3 hrs by ELISA method. It counts as cell-based.
A short description of data set [4]: Inhibition of EGFR E746 to A750 deletion mutant phosphorylation in human patient derived HCC827 cells incubated for 3 hrs by ELISA method. It counts as cell-based. The settings on record: HCC827, 3 h. The method in brief: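 HCC827 cells plated at 7500/well in 5% FBS/RPMI and left overnight at 37 °C. Then 3 h with a 12-point compound dilution series, no EGF stimulation. Lysed in Triton/protease/phosphatase-inhibitor buffer. Phospho-EGFR (Y1173) read by sandwich ELISA: anti-EGFR capture, anti-phospho-EGFR, anti-rabbit-HRP, chemiluminescence. IC50 from at least duplicates.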

The target in data set [5] is T1, Epidermal growth factor receptor. As to the kind of experiment: Inhibition of EGFR L858R/T790M mutant phosphorylation in human patient derived H1975 cells incubated for 3 hrs by ELISA method. The format is cell-based.
A short description of data set [6]: Antitumor activity against human NCI-H1975 cells xenografted in Foxn1 nude mouse assessed as reduction in tumor volume at 25 mg/kg, po qd for 5 days relative to untreated control. It counts as functional. In outline:
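Female Foxn1 nude mice, H1975 cells inoculated subcutaneously. Randomized into groups once tumors reached 150−200 mm³, then dosed by oral gavage once daily for 5 days in 0.5% MC/0.5% Tween80 suspension (10 μL/g). Tumor volumes by caliper, (length × width × width)/2. %T/C = 100 × ΔT/ΔC, or % regression = 100 × ΔT/T_initial when ΔT < 0. Body weight recorded daily.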

A short description of data set [7]: Time duration during which free plasma concentration stays above in-vitro IC50 level in human NCI-H1975 cells xenografted Foxn1 nude mouse at 25 mg/kg, po qd for 5 days. The settings on record: in vivo, 120 h. The format is ADME, organism-based. The method in brief:
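H1975 xenografts in Foxn1 nude mice, oral dosing once daily for 5 days. Plasma sampled after the last dose on day 5, at 30 min, 3 h, 7 h and 24 h. Free drug exposure was compared with in vitro cellular IC50 across the dosing interval.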

Data set [8] can be described thus: Glutathione reactivity assessed as GSH adduct formation incubated for 1 hr using 10 mM glutathione. In outline:
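Compound incubated 1 h with 10 mM glutathione; GSH adduct formation measured.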

For data set [9], the system named is Mus musculus. As to the kind of experiment: Toxicity in human NCI-H1975 cells xenografted Foxn1 nude mouse assessed as change in body weight at 25 mg/kg, po qd for 5 days (reference value: […]). It counts as organism-based. To be noted: in vivo, 120 h.
The target of data set [10] is T2, Epidermal growth factor receptor. As to the kind of experiment: Inhibition of N-terminal 6x-HIS-tagged human recombinant EGFR (696 to 1022 residues) L858R mutant expressed in Sf9 cells pre-incubated for 90 mins followed by 10 uM ATP addition by HTRF assay.
Data set [11] concerns the target T1, Epidermal growth factor receptor. In words: Inhibition of N-terminal 6x-HIS-tagged human recombinant EGFR (696 to 1022 residues) L858R/T790M mutant expressed in Sf9 cells pre-incubated for 90 mins followed by 10 uM ATP addition by HTRF assay.
Data set [12] addresses T3, Epidermal growth factor receptor (Homo sapiens, UniProt P00533). In words: Inhibition of N-terminal 6x-HIS-tagged wild type human recombinant EGFR (696 to 1022 residues) expressed in Sf9 cells pre-incubated for 90 mins followed by 10 uM ATP addition by HTRF assay.
The target of data set [13] is T3, Epidermal growth factor receptor. As to the kind of experiment: Inhibition of wild type EGFR phosphorylation in human HaCaT cells incubated for 3 hrs by ELISA method. It counts as cell-based.
Data set [14] in a line: Intrinsic clearance in human liver microsomes. It counts as ADME. The settings on record: read-out: CLH.
The target in data set [15] is Cytochrome P450 3A4 (Homo sapiens, UniProt P08684). In words: Inhibition of CYP3A4 (unknown origin). The format is ADME.
A short description of data set [16]: Clearance in balb/c mouse at 5 mg/kg, iv by liquid chromatography-tandem mass spectrometry. The format is ADME, organism-based. To be noted: in vivo. The method in brief: (§2)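 Rodent PK in male balb/c mice and male Wistar rats; plasma drug levels by LC-MS/MS. Mouse oral dosing at 20 mg/kg, with compounds given as a 0.5% methylcellulose/0.5% Tween 80 suspension or as solutions (PEG300/D5W, or ethanol/PEG300 with Solutol or D5W), depending on compound.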

Data set [17] has as its target Cytochrome P450 2C9 (Homo sapiens, UniProt P11712). In words: Inhibition of CYP2C9 (unknown origin). The format is ADME.
Data set [18] has as its target Cytochrome P450 2D6 (Homo sapiens, UniProt P10635). In words: Inhibition of CYP2D6 (unknown origin). It counts as ADME.
The nature of data set [19]: AUC in balb/c mouse at 20 mg/kg, po by liquid chromatography-tandem mass spectrometry. It counts as ADME, organism-based. To be noted: in vivo. In outline:
as §2

Data set [20] in a line: Intrinsic clearance in mouse liver microsomes. The format is ADME. The settings on record: read-out: CLH.
Data set [21] is described as follows: Aqueous solubility of the compound at pH 6.8. The format is physicochemical.
Data set [22] can be described thus: Oral bioavailability in balb/c mouse at 20 mg/kg by liquid chromatography-tandem mass spectrometry. The format is ADME, organism-based. The settings on record: in vivo. The method in brief: as §2

Values after ≈ are worked out from the molar mass of the structure shown.

T1 sequence (P00533 25-1210 T790M/L858R limits assumed): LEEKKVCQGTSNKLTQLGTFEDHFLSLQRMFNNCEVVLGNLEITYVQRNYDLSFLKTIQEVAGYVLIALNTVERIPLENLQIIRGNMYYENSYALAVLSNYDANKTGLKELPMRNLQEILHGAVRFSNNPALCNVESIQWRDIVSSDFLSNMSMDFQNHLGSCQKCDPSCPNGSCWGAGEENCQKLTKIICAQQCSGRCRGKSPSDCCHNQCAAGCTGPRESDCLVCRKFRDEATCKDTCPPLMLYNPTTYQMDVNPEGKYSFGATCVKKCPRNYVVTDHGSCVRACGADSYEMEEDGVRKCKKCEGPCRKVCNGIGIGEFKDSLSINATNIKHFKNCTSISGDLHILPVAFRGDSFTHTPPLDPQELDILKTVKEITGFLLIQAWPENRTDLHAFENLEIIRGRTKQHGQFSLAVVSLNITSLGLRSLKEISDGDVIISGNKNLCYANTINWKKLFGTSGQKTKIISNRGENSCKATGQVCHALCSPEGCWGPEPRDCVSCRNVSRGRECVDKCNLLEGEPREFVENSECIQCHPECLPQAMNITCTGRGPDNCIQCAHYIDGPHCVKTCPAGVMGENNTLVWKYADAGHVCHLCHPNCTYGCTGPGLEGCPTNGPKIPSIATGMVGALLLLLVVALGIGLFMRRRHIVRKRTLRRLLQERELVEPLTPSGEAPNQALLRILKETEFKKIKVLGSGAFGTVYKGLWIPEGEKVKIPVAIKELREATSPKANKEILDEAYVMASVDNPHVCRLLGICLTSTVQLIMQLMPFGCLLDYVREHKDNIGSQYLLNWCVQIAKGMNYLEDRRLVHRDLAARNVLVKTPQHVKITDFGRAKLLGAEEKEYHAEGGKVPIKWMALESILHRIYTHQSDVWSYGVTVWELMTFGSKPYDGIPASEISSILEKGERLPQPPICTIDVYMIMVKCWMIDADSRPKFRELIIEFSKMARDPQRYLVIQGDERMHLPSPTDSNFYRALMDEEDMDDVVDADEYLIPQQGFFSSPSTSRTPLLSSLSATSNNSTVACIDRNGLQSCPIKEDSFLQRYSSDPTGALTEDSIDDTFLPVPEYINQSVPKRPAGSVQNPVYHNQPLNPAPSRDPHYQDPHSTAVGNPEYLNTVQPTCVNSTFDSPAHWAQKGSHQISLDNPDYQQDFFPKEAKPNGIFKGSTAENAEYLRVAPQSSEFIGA
T3 sequence (P00533 whole entry, the tested form may be a part): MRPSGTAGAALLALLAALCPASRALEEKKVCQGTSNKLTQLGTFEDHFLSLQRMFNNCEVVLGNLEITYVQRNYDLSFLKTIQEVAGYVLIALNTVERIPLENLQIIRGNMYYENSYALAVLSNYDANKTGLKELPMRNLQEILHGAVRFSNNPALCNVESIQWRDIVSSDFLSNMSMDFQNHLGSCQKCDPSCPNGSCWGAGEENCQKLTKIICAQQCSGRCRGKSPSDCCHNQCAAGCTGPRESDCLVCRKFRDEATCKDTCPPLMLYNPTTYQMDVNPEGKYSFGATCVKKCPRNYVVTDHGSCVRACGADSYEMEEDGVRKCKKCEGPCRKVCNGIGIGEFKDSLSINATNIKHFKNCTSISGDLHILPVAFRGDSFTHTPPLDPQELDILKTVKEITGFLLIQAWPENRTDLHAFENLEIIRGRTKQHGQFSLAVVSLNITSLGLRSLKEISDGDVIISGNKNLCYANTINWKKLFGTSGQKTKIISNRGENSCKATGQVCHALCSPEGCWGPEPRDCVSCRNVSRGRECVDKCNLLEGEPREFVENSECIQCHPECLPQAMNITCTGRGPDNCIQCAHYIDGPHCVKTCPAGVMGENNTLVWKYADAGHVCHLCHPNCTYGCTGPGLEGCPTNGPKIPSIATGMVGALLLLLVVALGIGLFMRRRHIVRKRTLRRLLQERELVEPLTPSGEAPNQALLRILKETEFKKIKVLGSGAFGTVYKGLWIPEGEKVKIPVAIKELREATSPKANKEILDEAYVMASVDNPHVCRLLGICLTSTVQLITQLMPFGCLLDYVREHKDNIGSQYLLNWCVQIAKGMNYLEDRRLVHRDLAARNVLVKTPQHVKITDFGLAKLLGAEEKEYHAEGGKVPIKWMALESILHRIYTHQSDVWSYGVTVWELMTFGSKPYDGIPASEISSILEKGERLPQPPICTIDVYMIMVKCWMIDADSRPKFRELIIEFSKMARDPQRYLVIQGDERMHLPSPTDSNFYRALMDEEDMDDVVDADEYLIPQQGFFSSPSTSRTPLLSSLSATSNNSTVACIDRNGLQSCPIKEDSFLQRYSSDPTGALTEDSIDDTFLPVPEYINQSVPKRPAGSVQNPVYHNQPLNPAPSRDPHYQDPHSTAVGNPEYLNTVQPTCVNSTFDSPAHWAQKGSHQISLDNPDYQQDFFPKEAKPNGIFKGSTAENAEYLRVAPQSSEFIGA
T2 sequence (P00533 25-1210 L858R limits assumed): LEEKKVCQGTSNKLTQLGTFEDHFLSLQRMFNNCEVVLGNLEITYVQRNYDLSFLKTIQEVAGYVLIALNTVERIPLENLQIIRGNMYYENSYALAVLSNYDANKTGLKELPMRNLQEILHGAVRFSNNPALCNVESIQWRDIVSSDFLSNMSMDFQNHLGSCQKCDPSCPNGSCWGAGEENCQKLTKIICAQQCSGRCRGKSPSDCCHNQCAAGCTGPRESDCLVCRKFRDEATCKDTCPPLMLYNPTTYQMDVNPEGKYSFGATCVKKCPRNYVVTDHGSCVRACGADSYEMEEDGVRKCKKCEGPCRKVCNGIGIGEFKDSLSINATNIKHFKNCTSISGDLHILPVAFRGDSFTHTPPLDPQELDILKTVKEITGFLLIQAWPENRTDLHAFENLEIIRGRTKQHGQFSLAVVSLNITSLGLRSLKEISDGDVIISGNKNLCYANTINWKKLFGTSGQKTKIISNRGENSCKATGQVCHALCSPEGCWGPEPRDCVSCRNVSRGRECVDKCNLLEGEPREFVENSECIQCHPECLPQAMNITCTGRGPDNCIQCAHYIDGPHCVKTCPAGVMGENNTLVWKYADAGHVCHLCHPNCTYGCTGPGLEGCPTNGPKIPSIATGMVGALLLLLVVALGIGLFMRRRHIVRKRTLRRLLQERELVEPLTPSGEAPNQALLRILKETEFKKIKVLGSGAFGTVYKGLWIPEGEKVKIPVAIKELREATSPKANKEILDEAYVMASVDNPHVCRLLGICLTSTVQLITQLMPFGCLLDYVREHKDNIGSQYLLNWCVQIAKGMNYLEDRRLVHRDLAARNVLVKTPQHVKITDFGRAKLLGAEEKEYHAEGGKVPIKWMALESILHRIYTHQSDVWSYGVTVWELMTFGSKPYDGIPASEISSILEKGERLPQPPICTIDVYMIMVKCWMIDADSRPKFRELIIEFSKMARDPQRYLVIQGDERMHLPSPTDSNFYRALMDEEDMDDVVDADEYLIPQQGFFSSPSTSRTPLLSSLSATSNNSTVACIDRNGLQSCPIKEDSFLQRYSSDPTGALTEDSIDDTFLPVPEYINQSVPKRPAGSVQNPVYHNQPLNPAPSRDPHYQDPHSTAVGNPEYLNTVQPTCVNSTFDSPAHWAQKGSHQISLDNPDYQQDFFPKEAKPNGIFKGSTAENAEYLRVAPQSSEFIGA
Sequence of Cytochrome P450 2D6 (P10635 whole entry): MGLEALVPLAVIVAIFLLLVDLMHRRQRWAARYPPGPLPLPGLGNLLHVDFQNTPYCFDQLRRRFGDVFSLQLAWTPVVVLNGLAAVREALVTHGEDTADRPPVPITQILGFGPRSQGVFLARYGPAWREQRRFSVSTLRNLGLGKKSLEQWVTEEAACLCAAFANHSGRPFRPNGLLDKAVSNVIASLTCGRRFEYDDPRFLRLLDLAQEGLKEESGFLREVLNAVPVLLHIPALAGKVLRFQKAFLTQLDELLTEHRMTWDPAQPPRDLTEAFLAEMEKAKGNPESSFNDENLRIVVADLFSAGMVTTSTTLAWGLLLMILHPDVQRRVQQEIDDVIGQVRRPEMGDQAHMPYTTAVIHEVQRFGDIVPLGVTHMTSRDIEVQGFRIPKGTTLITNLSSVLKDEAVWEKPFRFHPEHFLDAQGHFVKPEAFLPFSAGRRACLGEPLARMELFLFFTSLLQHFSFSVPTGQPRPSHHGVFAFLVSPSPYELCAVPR
Sequence of Cytochrome P450 3A4 (P08684 whole entry): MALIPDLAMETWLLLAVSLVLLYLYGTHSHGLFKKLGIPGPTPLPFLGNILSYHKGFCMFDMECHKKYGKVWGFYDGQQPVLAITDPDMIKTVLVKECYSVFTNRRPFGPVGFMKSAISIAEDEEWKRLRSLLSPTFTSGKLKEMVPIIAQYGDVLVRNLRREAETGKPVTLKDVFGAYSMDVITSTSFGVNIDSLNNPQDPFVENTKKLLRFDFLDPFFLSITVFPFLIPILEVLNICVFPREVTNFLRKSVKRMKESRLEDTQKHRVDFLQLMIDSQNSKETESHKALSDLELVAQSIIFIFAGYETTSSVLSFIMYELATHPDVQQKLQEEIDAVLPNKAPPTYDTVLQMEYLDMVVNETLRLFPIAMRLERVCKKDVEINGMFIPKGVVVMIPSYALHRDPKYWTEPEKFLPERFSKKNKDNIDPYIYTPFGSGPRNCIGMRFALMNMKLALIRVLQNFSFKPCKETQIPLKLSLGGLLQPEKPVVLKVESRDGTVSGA
Sequence of Cytochrome P450 2C9 (P11712 whole entry): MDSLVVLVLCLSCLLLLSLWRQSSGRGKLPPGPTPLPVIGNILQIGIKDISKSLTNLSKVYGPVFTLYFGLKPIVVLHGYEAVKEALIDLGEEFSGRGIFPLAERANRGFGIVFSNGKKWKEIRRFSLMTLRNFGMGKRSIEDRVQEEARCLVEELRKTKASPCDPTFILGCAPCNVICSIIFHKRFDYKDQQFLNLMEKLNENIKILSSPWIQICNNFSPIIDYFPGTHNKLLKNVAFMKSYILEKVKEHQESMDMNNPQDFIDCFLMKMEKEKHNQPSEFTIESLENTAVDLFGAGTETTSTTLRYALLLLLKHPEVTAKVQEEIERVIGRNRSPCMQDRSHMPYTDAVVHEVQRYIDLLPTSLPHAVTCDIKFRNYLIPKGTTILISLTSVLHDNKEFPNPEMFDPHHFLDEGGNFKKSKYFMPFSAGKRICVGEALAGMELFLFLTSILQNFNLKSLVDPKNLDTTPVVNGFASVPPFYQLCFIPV

`C=CC(=O)Nc1cccc(-n2c(NC(=O)c3cccc(C(F)(F)F)c3)nc3cc(C)ccc32)c1`: the IC50 in data set [1] is 0.004 µM; in data set [2], greater than 50 µM; in [3], 1.04 µM; in data set [4], 0.272 µM; in data set [5], 0.135 µM.

For the compound `C=CC(=O)N[C@H]1CCCC[C@H]1n1c(NC(=O)c2cccc(C(F)(F)F)c2)nc2cc(C)ccc21` (racemic), the IC50 in data set [1] and in data set [2] was greater than 50 µM throughout.

Regarding `C=CC(=O)Nc1ccc(-n2c(NC(=O)c3cccc(C(F)(F)F)c3)nc3cc(C)ccc32)cc1`, the IC50 in data set [1] and in data set [2] was greater than 50 µM each time.

In the case of `CN(C)C/C=C/C(=O)Nc1cc2c(Nc3ccc(F)c(Cl)c3)ncnc2cc1O[C@H]1CCOC1` [AFATINIB], the T/C in data set [6] turned out to be 38%. The Time entry in data set [7] was “<= 14 hr”. In data set [8], the Drug metabolism was 60%. Further, the Activity in data set [9] is -2.4%.

In the case of `C=CC(=O)NC1CCC(n2c(NC(=O)c3cccc(C(F)(F)F)c3)nc3cc(C)ccc32)C1` (stereo not given), the IC50 in data set [1] was 6.81 µM; in [2], greater than 50 µM.

`C=CC(=O)Nc1cccc(Nc2nc(Nc3ccc(N4CCN(C(C)=O)CC4)cc3OC)ncc2C(F)(F)F)c1` [ROCILETINIB] showed an IC50 in data set [4] of 0.0095 µM.

In the case of `C=CC(=O)N1CCC(n2c(NC(=O)c3cccc(C(F)(F)F)c3)nc3cc(C)ccc32)C1` (stereo not given), the half-inhibitory concentration (IC50) in [1] and in [2] was greater than 50 µM throughout.

With `Cc1ccc2c(c1)nc(NC(=O)c1cccc(C(F)(F)F)c1)n2[C@H]1CC[C@H](O)CC1`, the 50% inhibitory concentration (IC50) in data set [10] is greater than 8.48 µM; in data set [11] it was 0.14 µM; in data set [12], greater than 11.8 µM.

Consider `C=CC(=O)N[C@H]1CC[C@@H](n2c(NC(=O)c3cccc(C(F)(F)F)c3)nc3cc(C)ccc32)CC1`, for which the IC50 in [1] and in data set [2] was greater than 50 µM in each case.

As to `C=CC(=O)N1CCCC(n2c(NC(=O)c3cccc(C(F)(F)F)c3)nc3cc(C)ccc32)CC1` (stereo not given), the IC50 in data set [1] and in [2] was greater than 50 µM each time.

Regarding `Cc1cccc2c1nc(NC(=O)c1cccc(C(F)(F)F)c1)n2[C@H]1CC[C@H](O)CC1`, the figures for the IC50 in [10], in data set [11] and in data set [12] were 11.8 µM, 1.37 µM and greater than 50 µM, respectively.

With `Cc1cccc2nc(NC(=O)c3cccc(C(F)(F)F)c3)n([C@H]3CC[C@H](O)CC3)c12`, the figures for the concentration for half-maximal inhibition (IC50) in data set [10], in data set [11] and in [12] were 0.68 µM, 0.09 µM and 5.27 µM, respectively.

For `C=CC(=O)N[C@H]1CC[C@H](n2c(NC(=O)c3cccc(C(F)(F)F)c3)nc3cc(C)ccc32)CC1`, the IC50 in data set [1] and in [2] was greater than 50 µM in each case.

On to `C=CC(=O)N1CCCCC(n2c(NC(=O)c3cccc(C(F)(F)F)c3)nc3cc(C)ccc32)C1` (stereo not given), for which the IC50 in [1] is less than 0.002 µM; in data set [2] it was 0.83 µM; in data set [3] it was 0.0749 µM; in data set [4], 0.0159 µM; in data set [5], 0.0061 µM; in [13] it was 4.33 µM.

Take `Cc1cc(C(=O)Nc2nc3cccc(Cl)c3n2[C@@H]2CCCCN(C(=O)/C=C/CN(C)C)C2)ccn1`: the Drug metabolism in [8] is less than 5%.

With `Cc1cccc2nc(NC(=O)c3cccc(C(F)(F)F)c3)n([C@@H]3CCCCN(C(=O)/C=C/CN(C)C)C3)c12`, the microsomal CLint in data set [14] amounted to 49 µL/min/mg; in data set [20], 233 µL/min/mg. Moreover, the IC50 in data set [15] came to 22.2 µM; in [3] it was 0.0459 µM; in [4], 0.0124 µM; in data set [17], 17.6 µM; in data set [18], 16.7 µM; in data set [5] it was 0.00218 µM. This compound gave an IC50 in data set [13] of 0.351 µM. Further, the clearance in data set [16] was determined as 57.2 mL/min/kg. Also, the Drug metabolism in data set [8] is less than 5%. Also, the AUC in data set [19] was determined as 4.39 µM·h. Moreover, the solubility in data set [21] amounted to 10.5 µM (≈ 5.54 µg/mL). In data set [22], this compound yielded a bioavailability of 40%.

With `O=C(Nc1nc2ccccc2n1[C@H]1CC[C@H](O)CC1)c1cccc(C(F)(F)F)c1`, the IC50 was 2 µM in data set [10], 0.26 µM in [11] and greater than 50 µM in data set [12].

Regarding `C=CC(=O)N1CC(n2c(NC(=O)c3cccc(C(F)(F)F)c3)nc3cc(C)ccc32)C1`, the IC50 in data set [1] and in data set [2] was greater than 50 µM throughout.

`C=CC(=O)N[C@@H]1CCCC[C@H]1n1c(NC(=O)c2cccc(C(F)(F)F)c2)nc2cc(C)ccc21` (racemic): the IC50 in data set [1] and in data set [2] was greater than 50 µM in each case.

With `C=CC(=O)N(C)c1cccc(-n2c(NC(=O)c3cccc(C(F)(F)F)c3)nc3cc(C)ccc32)c1`, the IC50 in data set [1] was 0.01 µM; in data set [2] it was 22.3 µM; in [4], 0.268 µM; in [5] it was 0.181 µM; in data set [13] it was greater than 10 µM.

For `C=CC(=O)Nc1ccccc1-n1c(NC(=O)c2cccc(C(F)(F)F)c2)nc2cc(C)ccc21`, the half-maximal inhibitory concentration (IC50) in data set [1] was greater than 32.8 µM; in [2], greater than 50 µM.

Turning to `CCOCc1ccc2c(c1)nc(NC(=O)c1cccc(C(F)(F)F)c1)n2[C@H]1CC[C@H](O)CC1`, the IC50 in [10] is 2.08 µM; in data set [11] it was 0.47 µM; in data set [12], greater than 42 µM.

As for `C=CC(=O)NCCn1c(NC(=O)c2cccc(C(F)(F)F)c2)nc2cc(C)ccc21`, the IC50 in [1] and in data set [2] was greater than 50 µM in each case.

In the case of `C=CC(=O)N1CCCC(n2c(NC(=O)c3cccc(C(F)(F)F)c3)nc3cc(C)ccc32)C1` (stereo not given), the IC50 in data set [1] was 0.02 µM; in [2], greater than 50 µM; in data set [3], 0.421 µM; in data set [4] it was 0.153 µM; in data set [5], 0.0247 µM; in [13], greater than 10 µM.

As for `C=CC(=O)N1CCC(n2c(NC(=O)c3cccc(C(F)(F)F)c3)nc3cc(C)ccc32)CC1`, the IC50 in data set [1] is 16.5 µM; in [2], greater than 37.7 µM.

As to `C=CC(=O)NCCCn1c(NC(=O)c2cccc(C(F)(F)F)c2)nc2cc(C)ccc21`, the IC50 was 0.05 µM in [1], greater than 50 µM in data set [2], 1.65 µM in data set [4] and 0.525 µM in data set [5].
